Screening data (PubChem BioAssay)
H9c2 protect: modulators protecting cardiomyocytes from myocardial damage. protection from H2O2 cell death, % at 20 µM. H9c2 cardiomyocytes, H2O2 injury protection, ATPLite, 2 h. 0.63% of 360,000 active;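 active means compounds giving at least 50% protection of heart cells from peroxide-induced death in the single-dose screen, raw or plate-pattern-corrected value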
aDG glyco act: increases alpha dystroglycan glycosylation. Pro5-aDG cells, alpha-DG glycosylation AlphaScreen (IIH6); 0% Pro5, 100% B10-LARGE cell signal. AID 624168. activation, % at 10 µM. 0.22% of 360,000 active;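 active means activation of at least 8% versus controls, or a plate z-score of at least 8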;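 further: Pro5 are CHO cells carrying HIG-tagged alpha-DG that lacks glycosylation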
HKDC1 inhibitor: blocks human hexokinase HKDC1 activity. 0.16% of 340,000 active. recombinant HKDC1, G6PDH/diaphorase resazurin coupled fluorescence. Q2TB90. inhibition, % at 20 µM;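 active means inhibition above about 35% when tested at 20 µM, limit read from the data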
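Incubation: 90 min at room temperature in dark / Material: recombinant HKDC1 (HK5) hexokinase enzyme, produced in-house / Quantity: enzyme 5 µg/mL final / Compound: one dose of 20 µM, 1% DMSO / Reagent: glucose and ATP substrates / Buffer or medium: Tris pH 8.0 buffer with MgCl2, Tween-20, BSA, BME / Technique: resorufin fluorescence at 613 nm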
Beta2AR agonist: activates human beta-2 adrenergic receptor causing internalization; P07550; Am2.2-beta2AR cells, FAP receptor internalization, flow cytometry; response, % (no concentration beside the values); 0.43% of 340,000 active; AID 504454;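 active means response above a set limit, near 3 SD of response in nonfluorescent compounds, cut at about 42% in these data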
PfGluPho inh: PfG6PD (Plasmodium falciparum) enzyme inhibition; AID 504690; PfGluPho enzyme, NADPH resazurin-diaphorase fluorescence; inhibition, % at 20 µM; 0.78% of 350,000 active;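 active means inhibition reaching at least a set limit at 20 µM in the primary screen, cut at about 59% in these data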
UCH37 inh: human UCH37 deubiquitinating enzyme inhibition; purified proteasome/UCH37, Ub-AMC cleavage fluorescence; inhibition, % (test concentration not listed); Q9Y5K5; 0.33% of 330,000 active;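 active means mean inhibition over replicate wells above about 20%, limit read from the data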
Target sequence (Q9Y5K5 whole entry, looked up): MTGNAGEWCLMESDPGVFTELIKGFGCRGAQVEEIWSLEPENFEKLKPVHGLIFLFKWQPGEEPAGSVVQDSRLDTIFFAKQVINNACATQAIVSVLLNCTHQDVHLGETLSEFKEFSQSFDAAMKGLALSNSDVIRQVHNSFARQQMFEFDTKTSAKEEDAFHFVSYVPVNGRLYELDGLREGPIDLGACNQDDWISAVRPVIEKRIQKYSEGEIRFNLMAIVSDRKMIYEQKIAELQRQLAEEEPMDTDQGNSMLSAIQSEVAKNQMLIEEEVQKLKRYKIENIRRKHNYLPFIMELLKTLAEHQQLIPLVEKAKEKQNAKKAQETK
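Material: human UCH37 enzyme supplied as purified proteasome complex. Measure: % inhibition of Ub-AMC cleavage fluorescence. Medium: pH 7.4 Tris-HCl (50 mM) with ovalbumin, ATP-MgCl2, DTT. Times: 30 min preincubation with enzyme, 25 min cleavage at room temperature. Detection: AMC fluorescence intensity at 355/460 nm.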
PfG6PD confirm: confirmation of Plasmodium falciparum G6PD inhibitors; shares compounds with PfGluPho inh; recombinant PfGluPho, NADPH-diaphorase-resazurin fluorescence; inhibition, % at 20 µM; 34% of 2,400 active; AID 504753;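 active means inhibition of at least 50% at 20 µM in any single replicate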
Diaph ctr 10uM: inhibits diaphorase or oxidizes, flagging false PfG6PD hits; diaphorase-coupled resazurin reduction, fluorescence, NADPH 10 uM; shares compounds with PfGluPho inh; inhibition, % at 20 µM; 39% of 820 active;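 active means average inhibition reaching 50% or more with the compound at 20 µM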;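 further: resorufin red fluorescence formed as diaphorase reduces resazurin using NADPH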
Diaphorase 30uM: inhibits diaphorase or oxidizes, flagging false PfG6PD hits. AID 504863. Diaphorase/resazurin coupled assay, resorufin fluorescence, 30 uM NADPH. shares compounds with PfGluPho inh. inhibition, % at 20 µM. 29% of 820 active;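 active means inhibition averaging 50% or more, tested at 20 µM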
A number is an active result. Hits are enriched below; roughly 2.1% of the tested compounds scored in any of these assays.

`COc1ccc(NC(=O)CCC(=O)NN=Cc2ccncc2)cc1` gave UCH37 inh inactive.
Screening C/C(=N\NC(=O)c1ccc(Cl)cc1)c1ccccn1 returned H9c2 protect inactive, aDG glyco act inactive, HKDC1 inhibitor inactive, Beta2AR agonist inactive and PfGluPho inh inactive.
Screening O=C(CSc1nnc(-c2ccncc2)o1)Nc1cc(Cl)ccc1C(=O)O returned H9c2 protect inactive, aDG glyco act inactive, HKDC1 inhibitor inactive, Beta2AR agonist inactive, PfGluPho inh 60, UCH37 inh inactive and PfG6PD confirm inactive.
Screening O=C(O)CCC(=NNC(=O)c1ccccc1Br)c1ccccc1 returned UCH37 inh inactive.
`Cn1cc(C(=O)c2ccc(Cl)cc2Cl)cc1C(=O)N/N=C(\N)COc1ccc(F)cc1` gave H9c2 protect inactive, aDG glyco act inactive, HKDC1 inhibitor inactive, Beta2AR agonist inactive and PfGluPho inh inactive.
Screening CCC(C)(C)c1nnc(NC(=O)c2cccc([N+](=O)[O-])c2)s1 returned H9c2 protect inactive, aDG glyco act inactive, HKDC1 inhibitor inactive, Beta2AR agonist inactive, PfGluPho inh 116.4, UCH37 inh inactive, PfG6PD confirm 88.5, Diaph ctr 10uM 93.4 and Diaphorase 30uM 63.7.
Screening COc1ccc(NC(=O)c2ccc3[nH]c(C)c(C)c3c2)cc1 returned H9c2 protect inactive, aDG glyco act inactive, HKDC1 inhibitor inactive, Beta2AR agonist inactive, PfGluPho inh 68, UCH37 inh inactive and PfG6PD confirm inactive.
`O=C(Nc1ccccn1)c1ccc(C(=O)Nc2ccccn2)cc1` gave H9c2 protect inactive, aDG glyco act inactive, HKDC1 inhibitor inactive, Beta2AR agonist inactive, PfGluPho inh inactive and UCH37 inh inactive.
CCCc1ccc(OCc2ccc(C(=O)NN=Cc3cccnc3)o2)cc1 was read as UCH37 inh inactive.
COc1cccc(C2C3=C(CC(C)(C)CC3=O)Nc3cc4c(cc32)OCO4)c1 (stereo not drawn) was read as H9c2 protect inactive, aDG glyco act inactive, HKDC1 inhibitor inactive, Beta2AR agonist inactive, PfGluPho inh inactive and UCH37 inh inactive.
CC1=CC(=Nc2c(C)n(C)n(-c3ccccc3)c2=O)C=C(C)C1=O was read as H9c2 protect inactive, aDG glyco act inactive, HKDC1 inhibitor inactive, Beta2AR agonist inactive, PfGluPho inh 72.1, UCH37 inh inactive, PfG6PD confirm 57.3, Diaph ctr 10uM 63.7 and Diaphorase 30uM 68.5.
CCN(CC)c1ccc(C(=C2C=CC(=[N+](CC)CC)C=C2)c2ccccc2)cc1 was read as H9c2 protect inactive, aDG glyco act inactive, HKDC1 inhibitor inactive, Beta2AR agonist 59, PfGluPho inh 100, PfG6PD confirm 68, Diaph ctr 10uM inactive and Diaphorase 30uM inactive.
For COC(=O)Sc1nc(N2CCOCC2)c2c(c1C#N)CC(C)(C)OC2 the results were H9c2 protect 55.2, aDG glyco act inactive, HKDC1 inhibitor inactive, Beta2AR agonist inactive, PfGluPho inh inactive, UCH37 inh inactive and PfG6PD confirm inactive.
`CN1CCN(C(=S)c2ccc(Br)cc2)CC1` gave H9c2 protect inactive, aDG glyco act inactive, HKDC1 inhibitor inactive, Beta2AR agonist inactive, PfGluPho inh 59, UCH37 inh inactive, PfG6PD confirm 61, Diaph ctr 10uM inactive and Diaphorase 30uM inactive.
Oc1ccc(C=NNC2=NCCCCC2)cc1 was read as UCH37 inh inactive.
Screening COc1cccc(-n2nc(C(N)=O)c(O)cc2=O)c1 returned H9c2 protect inactive, aDG glyco act inactive, HKDC1 inhibitor inactive, Beta2AR agonist inactive, PfGluPho inh inactive and UCH37 inh inactive.
CCOC(=O)c1c(C)[nH]c(C)c1C(=O)COC(=O)c1cccs1 was read as H9c2 protect inactive, aDG glyco act inactive, HKDC1 inhibitor inactive, Beta2AR agonist inactive, PfGluPho inh 59.6, UCH37 inh inactive and PfG6PD confirm inactive.
COC1=C(Nc2ccc(O)cc2)C(=O)c2ccccc2C1=O was read as H9c2 protect inactive, aDG glyco act inactive, HKDC1 inhibitor inactive, Beta2AR agonist inactive, PfGluPho inh inactive and UCH37 inh inactive.
`CCCCCCCCCCCCCCCC[N+](C)(C)CCN(Cc1ccc(OC)cc1)c1ncccn1` gave H9c2 protect inactive, aDG glyco act inactive, HKDC1 inhibitor inactive, Beta2AR agonist inactive, PfGluPho inh 64, UCH37 inh 27 and PfG6PD confirm inactive.
Screening COc1ccccc1N1CSC2=C(C#N)C(c3ccc(SC)cc3)CC(=O)N2C1 (stereo not drawn) returned H9c2 protect inactive, aDG glyco act inactive, HKDC1 inhibitor inactive, Beta2AR agonist inactive, PfGluPho inh 67.5, UCH37 inh inactive, PfG6PD confirm 51.9, Diaph ctr 10uM inactive and Diaphorase 30uM inactive.
For N#CC1=C2SCN(Cc3ccco3)CN2C(=O)CC1c1c(F)cccc1Cl (stereo not drawn) the results were H9c2 protect inactive, aDG glyco act inactive, HKDC1 inhibitor inactive, Beta2AR agonist inactive, PfGluPho inh 66, UCH37 inh inactive and PfG6PD confirm inactive.
Screening CCCCn1c(SCC(=O)c2ccc(OC)cc2OC)nc2cc(S(N)(=O)=O)ccc21 returned H9c2 protect inactive, aDG glyco act inactive, HKDC1 inhibitor inactive, Beta2AR agonist inactive, PfGluPho inh 96, UCH37 inh inactive and PfG6PD confirm inactive.
CCOc1ccc(C(=S)NC2CCCCC2)cc1OC was read as H9c2 protect inactive, aDG glyco act inactive, HKDC1 inhibitor inactive, Beta2AR agonist inactive, PfGluPho inh 62, UCH37 inh inactive and PfG6PD confirm inactive.
Screening COc1cc(CNn2c(C)n[nH]c2=S)cc(Br)c1OCc1ccc(F)cc1 returned H9c2 protect inactive, aDG glyco act inactive, HKDC1 inhibitor inactive, Beta2AR agonist inactive, PfGluPho inh 70, UCH37 inh inactive and PfG6PD confirm inactive.
O=[N+]([O-])c1ccc2nc(-c3ccccc3)[nH]c2c1 was read as H9c2 protect inactive, aDG glyco act inactive, HKDC1 inhibitor inactive, Beta2AR agonist inactive, PfGluPho inh 68, UCH37 inh inactive and PfG6PD confirm inactive.
`Clc1ccc(N2CCN(N=Cc3ccncc3)CC2)cc1` gave UCH37 inh inactive.
Cc1cccc(C=NNC(=O)c2ccc(NC(=O)c3ccc(F)cc3)cc2)n1 was read as UCH37 inh inactive.
COc1cc(CNc2ccc3[nH]c(=O)[nH]c3c2)ccc1OCc1ccc(Cl)cc1 was read as H9c2 protect inactive, aDG glyco act inactive, HKDC1 inhibitor inactive, Beta2AR agonist inactive, PfGluPho inh 63, UCH37 inh inactive and PfG6PD confirm inactive.
Screening Cc1cc(C)c(NC(=O)COC(=O)c2ccc([N+](=O)[O-])s2)c(C)c1 returned H9c2 protect inactive, aDG glyco act inactive, HKDC1 inhibitor inactive, Beta2AR agonist inactive, PfGluPho inh inactive and UCH37 inh inactive.
